From PubChem BioAssay
Only some compounds are listed: those with a hit (about 1.7% of all), similar ones and a draw of the others.
Rpn11 block – blocks the human proteasome subunit Rpn11; O00487; human 26S proteasome, Ub4-pepOG fluorescence polarization; 20S core pre-blocked with epoxomicin; inhibition, % at 20 µM; hit rate 0.59% among 360,000;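 active = inhibition at 20 µM, scaled to each plate's controls, above about 33%, limit read from the data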
IDE act – boosts human insulin-degrading enzyme activity in HEK cells; activation, % at 5.96 µM; FAbeta-B cleavage, fluorescence polarization; 0% vehicle, 100% cell-free pure enzyme wells; hit rate 0.073% among 340,000;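 active = activation above the mean of all tested compounds plus 3 SD, set per screening campaign, cut at about 17% in these data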
CSN deneddyl inh – CSN deneddylation inhibition. hit rate 0.38% among 360,000. AID 651999. Purified CSN, SCF-Nedd8-OG deneddylation, fluorescence polarization. inhibition, % at 12.5 µM. Q92905;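 active = pattern-corrected inhibition above about 35%, with an unprinted fluorescence ratio check between 0.5 and 1.5, limit read from the data, passing the limit was not always enough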;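 also: 0% = enzyme with substrate and 100% = substrate without enzyme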
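Detection – fluorescence polarization · System – HEK293T-derived human Csn5 enzyme · Controls – substrate-only high control, full reaction low control · Timing – 90 min, room temperature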
HNF4A DNA FP – change in binding of human HNF4 alpha to DNA | P41235 | HNF4a-FITC DNA binding, fluorescence polarization, 1 h | activity change, % at 10 µM | hit rate 0.3% among 360,000 | AID 1224865; in the data active = activity change above about 30%, passing the limit was not always enough
Target sequence (P41235 whole entry, looked up): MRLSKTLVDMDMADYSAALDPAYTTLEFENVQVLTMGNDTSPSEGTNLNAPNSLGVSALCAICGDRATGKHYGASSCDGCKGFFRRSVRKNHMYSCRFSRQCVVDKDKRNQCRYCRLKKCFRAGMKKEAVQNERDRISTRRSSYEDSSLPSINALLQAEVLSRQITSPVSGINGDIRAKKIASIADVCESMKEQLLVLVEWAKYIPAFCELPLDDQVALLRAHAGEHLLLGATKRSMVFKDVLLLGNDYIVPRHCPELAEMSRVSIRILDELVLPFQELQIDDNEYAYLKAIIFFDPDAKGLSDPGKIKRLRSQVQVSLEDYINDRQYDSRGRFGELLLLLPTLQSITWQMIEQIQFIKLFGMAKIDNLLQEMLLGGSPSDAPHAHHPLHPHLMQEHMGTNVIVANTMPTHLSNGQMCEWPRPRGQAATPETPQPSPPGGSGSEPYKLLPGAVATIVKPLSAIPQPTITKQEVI
TPT1 inh – blocks Candida albicans tRNA 2'-phosphotransferase. recombinant caTPT1, FP RNA substrate dephosphorylation. inhibition, % at 5 µM. hit rate 0.81% among 300,000. AID 1962;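 active = inhibition above the mean of all tested compounds plus 3 SD, set per screening campaign, cut at about 24% in these data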;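 also: plate controls were DMSO alone for no effect and ferristatin control at 100 nM for full effect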
IDE inh – inhibitors of human insulin-degrading enzyme in cells | P14735 | HEK cells, FAbetaB cleavage, fluorescence polarization | inhibition, % at 5.59 µM | hit rate 0.41% among 320,000 | AID 434962;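 active = percent inhibition above the average of all tested compounds plus 3 SD, set per screening campaign, cut at about 16% in these data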;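 also: IDE supplied by intact live HEK cells; FP after avidin binding of uncleaved biotin substrate so inhibition keeps polarization high; 0% = DMSO wells and 100% = 60 µM reference IDE inhibitor Ii1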
Rpn11 inh conf – confirmation of human proteasome Rpn11 inhibitors. shares compounds with Rpn11 block. inhibition, % at 20 µM. hit rate 29% among 1,900. purified human 26S proteasome, Ub4-pepOG fluorescence polarization; proteasome pretreated with epoxomicin
MMP-2 counter – MMP-2 (human) inhibition counter-screen; recombinant MMP-2, FRET peptide cleavage fluorescence; shares compounds with Rpn11 block; hit rate 4% among 1,900; inhibition, % at 20 µM;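 also: human MMP-2 activated beforehand with APMA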
Thrombin inh – thrombin (bovine) inhibition counter-screen; shares compounds with Rpn11 block; bovine thrombin cleavage of Ub4-pepOG, fluorescence polarization; inhibition, % at 20 µM; hit rate 13% among 1,900;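 active = mean inhibition at least 40% at 20 µM, or signal 3 deviations below plate average, so some actives read negative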;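 also: plate controls were thrombin with DMSO for no effect and buffer wells lacking thrombin for full effect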
Starred values were filed as active, the others as inactive; · = no result shown. Rule as the data show it, unless noted: active = inhibition above about 40%; inactive = the rest.

SMILES	Rpn11 block	IDE act	CSN deneddyl inh	HNF4A DNA FP	TPT1 inh	IDE inh	Rpn11 inh conf	MMP-2 counter	Thrombin inh
COCCNC(=O)CN(CC1CCCO1)C(=O)CCC(=O)Nc1ccccn1 (stereo not given)	50.5*	4.3	-4.9	-1.5	-4.8	0.7	-13.1	-30.2	-20.8
Nc1nc2ccccc2cc1C(=O)NCc1cccs1	·	·	-2.8	3.5	·	·	·	·	·
N#CC1=C(N)Oc2cc(N)ccc2C1c1ccsc1 (stereo not given)	4.5	4.0	-2.7	3.9	2.1	11.8	·	·	·
N#CC(C(=O)NCCc1ccccc1)c1nc2ccccc2nc1N1CCCCC1 (stereo not given)	102.1*	4.7	2.9	11.1	-0.3	-0.1	-81.2	-67.9	-79.4
Cc1ccc2nc(C(C)(C)C)c(Cc3cccc(Cl)c3)n2c1	19.8	·	-1.6	3.3	·	·	·	·	·
O=C(Nc1ccc(N2CCCC2)cc1)c1cc2ccccc2o1	69.0*	4.5	18.7	10.7	2.3	-1.5	22.7	6.2	0.0
COc1cccc(NC(=O)N(C)C[C@@H]2OCc3cnnn3CCCC(=O)N([C@@H](C)CO)C[C@H]2C)c1	-3.1	·	5.1	-3.1	·	·	·	·	·
NC(=O)CC(NC(=O)Cc1ccc(Cl)cc1)c1ccc(NC2CCCC2)c([N+](=O)[O-])c1 (stereo not given)	44.8*	5.1	113.0	15.5	15.1	1.4	47.2*	-10.4	30.3
O=C(CCNS(=O)(=O)c1cccs1)NCc1cccs1	110.2*	0.8	-5.7	-1.9	-0.6	2.2	0.8	-7.7	-4.8
O=C(NC12CC3CC(CC(C3)C1)C2)N1CCC(O)CC1	111.1*	4.1	-0.1	16.2	-5.6	-6.1	-18.0	-55.2	-13.5
CC(C)(C)Nc1cccccc1=O	103.1*	8.7	2.3	8.8	-3.7	4.1	3.0	-14.2	-1.2
CC1C(=O)N(Cc2cn(Cc3ccco3)nn2)CCS(=O)(=O)N1Cc1ccc(-c2ccc(F)cc2Cl)cc1 (stereo not given)	21.9	·	5.8	-2.6	·	·	·	·	·
O=S1(=O)CC(N2CCCC2)CN1Cc1cn(Cc2ccc(F)cc2)nn1 (stereo not given)	·	·	15.5	-1.3	·	·	·	·	·
COC(=O)c1ccc(NC(=O)c2cn(-c3ccccc3)nc2-c2ccncc2)cc1	53.8*	-2.8	22.8	7.3	-5.3	-0.4	-0.6	-7.1	-14.6
CC1(C(=O)O)Sc2[nH]c(=O)sc2C2c3ccccc3OC(=O)C21 (stereo not given)	48.5*	-0.4	3.2	39.1*	-6.9	2.0	-4.5	8.2	-1.9
CCCCCCCCCCOC(=O)Cn1c(COc2ccc(Cl)cc2)[n+](C)c2ccccc21	51.6*	16.3	5.4	12.9	-4.5	-8.0	49.8*	-5.0	-17.6
O=C(COC(=O)c1ccccn1)c1ccc([N+](=O)[O-])cc1	2.2	-3.4	2.7	4.3	-3.7	5.7	·	·	·
CSc1nc(-c2ccccc2)cn1-c1ccc(NC(C)=O)cc1	1.4	-3.3	1.2	1.1	-2.8	6.9	·	·	·
S=c1[nH]nc(-c2cc(-c3ccccc3)n[nH]2)n1/N=C/C=C/c1ccco1	24.5	·	31.0	-3.7	0.3	8.2	·	·	·
CCOC(=O)c1c(C)[nH]c(O)c1C=Nc1ccc(Cl)cc1	55.1*	0.0	-3.6	16.9	-0.2	-0.7	23.2	-10.4	0.9
COC(=O)[C@]12CCCCC=C1N(Cc1ccc3c(c1)OCO3)C(=O)[C@H](CC(=O)N1CCN(C(=O)c3ccco3)CC1)C2	·	·	2.9	-4.5	·	·	·	·	·
O=C(Cn1sc2ccccc2c1=O)Nc1ccc(Cl)cc1	-5.8	·	3.8	2.3	·	·	·	·	·
O=C(COC(=O)Cc1ccsc1)NCc1ccccc1	39.3*	1.6	-0.5	0.4	1.0	-1.0	-3.2	-14.9	-18.2
COc1cc(-c2cnc3c(NC(C)=O)cc(-c4ccccc4CN(C)C)cn23)cc(OC)c1OC	2.8	·	3.4	1.1	·	·	·	·	·
O=C(Nc1ccc(N2CCCC2)cc1)c1cc(Cl)ccc1Cl	77.3*	2.7	22.7	14.1	3.1	2.0	2.7	-10.8	-9.5
SMILES	Rpn11 block	IDE act	CSN deneddyl inh	HNF4A DNA FP	TPT1 inh	IDE inh	Rpn11 inh conf	MMP-2 counter	Thrombin inh
O=C(/C=C/c1ccc([N+](=O)[O-])cc1)c1ccccc(=O)c1O	42.2*	0.6	17.9	-1.4	·	·	-1.8	-1.9	-15.3
O=C(O)c1cc(N/N=C/c2cccc3ccccc23)ccc1Cl	1.0	-1.1	-3.0	-1.3	4.2	0.0	·	·	·
Cc1ccc(NCc2ccccc2O)cc1	-3.0	3.1	1.9	-13.0	-1.9	-6.2	·	·	·
CCOCCCNC(=O)N[C@@H](Cc1ccccc1)C(=O)OC	57.6*	3.0	-2.4	2.2	-5.1	0.8	-4.8	-3.9	-10.1
COCC(=O)N1C[C@@H](C)[C@@H](OC)CN(C)C(=O)c2ccc(NC(=O)c3cnccn3)cc2OC[C@H]1C	·	·	-0.4	3.8	·	·	·	·	·
N#CCC(=O)N/N=C/c1ccccc1Cl	53.3*	1.9	-7.1	3.2	-2.8	5.5	-14.8	12.8	-12.7
C=CCSc1nc2c(N)ncnc2n1C1OC(CO)C(O)C1O (stereo not given)	-2.9	·	3.8	2.0	·	·	·	·	·
COc1ccc(Cc2c(C(C)(C)C)nc3ccc(Cl)cn23)c(C)c1	56.2*	·	4.2	12.1	·	·	43.8*	-16.4	24.2
Fc1ccc(Nc2cccc3nccnc23)cc1	4.0	4.4	3.1	3.0	1.6	3.0	·	·	·
CC(C(=O)N1CCc2ccccc21)N1CCN(S(=O)(=O)c2cccc(C(F)(F)F)c2)CC1 (stereo not given)	-1.3	3.5	1.0	-0.7	·	-3.1	·	·	·
CCOc1ccc(Cl)cc1/C=N/NC(=O)c1ccccc1	15.4	0.0	-4.4	0.4	5.3	-0.1	·	·	·
